Reference: ChEMBL document CHEMBL3396959, “Structural requirements for TLR7-selective signaling by 9-(4-piperidinylalkyl)-8-oxoadenine derivatives” (Bioorg Med Chem Lett, 2015)
Calls of active or inactive are those of the source. No cut-off for these calls is given here.

How the values were obtained:
PBMC [1] = assay: Induction of IFNgamma production in primary human PBMC after 24 hrs by ELISA method; type: functional, cell-based
PBMC [2] = assay: Induction of TNFalpha production in primary human PBMC at 0.001 to 10 uM after 24 hrs by ELISA method; type: functional, cell-based
Procedure, shortened: (§1)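 Ficoll-isolated healthy-donor PBMCs at 0.5 × 10^6 cells/well in RPMI-1640/10% FBS were stimulated 24 h with aqueous compound. Supernatant TNFa was assayed with a […]. Data are from three donors in triplicate, with SEM shown.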

PBMC [3] = assay: Induction of IFNalpha production in primary human PBMC at 0.001 to 10 uM after 24 hrs by ELISA method; type: functional, cell-based
Procedure, shortened: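 Fresh healthy-donor PBMCs were isolated by Ficoll and plated at 0.5 × 10^6 cells/well in RPMI-1640/10% FBS with antibiotics. Aqueous compound formulations were added for 24 h across 0.0001–10 µM. Supernatant IFNa was measured by ELISA. Data are from three donors, each run in triplicate, with SEM shown.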

Toll-like receptor 7 = target: T1, Toll-like receptor 7 (Homo sapiens, UniProt Q9NYK1); assay: Activation of human TLR7 expressed in HEK293 cells after 24 hrs by NFkappaB-mediated SEAP reporter gene assay; type: cell-based
T1 sequence (Q9NYK1 whole entry): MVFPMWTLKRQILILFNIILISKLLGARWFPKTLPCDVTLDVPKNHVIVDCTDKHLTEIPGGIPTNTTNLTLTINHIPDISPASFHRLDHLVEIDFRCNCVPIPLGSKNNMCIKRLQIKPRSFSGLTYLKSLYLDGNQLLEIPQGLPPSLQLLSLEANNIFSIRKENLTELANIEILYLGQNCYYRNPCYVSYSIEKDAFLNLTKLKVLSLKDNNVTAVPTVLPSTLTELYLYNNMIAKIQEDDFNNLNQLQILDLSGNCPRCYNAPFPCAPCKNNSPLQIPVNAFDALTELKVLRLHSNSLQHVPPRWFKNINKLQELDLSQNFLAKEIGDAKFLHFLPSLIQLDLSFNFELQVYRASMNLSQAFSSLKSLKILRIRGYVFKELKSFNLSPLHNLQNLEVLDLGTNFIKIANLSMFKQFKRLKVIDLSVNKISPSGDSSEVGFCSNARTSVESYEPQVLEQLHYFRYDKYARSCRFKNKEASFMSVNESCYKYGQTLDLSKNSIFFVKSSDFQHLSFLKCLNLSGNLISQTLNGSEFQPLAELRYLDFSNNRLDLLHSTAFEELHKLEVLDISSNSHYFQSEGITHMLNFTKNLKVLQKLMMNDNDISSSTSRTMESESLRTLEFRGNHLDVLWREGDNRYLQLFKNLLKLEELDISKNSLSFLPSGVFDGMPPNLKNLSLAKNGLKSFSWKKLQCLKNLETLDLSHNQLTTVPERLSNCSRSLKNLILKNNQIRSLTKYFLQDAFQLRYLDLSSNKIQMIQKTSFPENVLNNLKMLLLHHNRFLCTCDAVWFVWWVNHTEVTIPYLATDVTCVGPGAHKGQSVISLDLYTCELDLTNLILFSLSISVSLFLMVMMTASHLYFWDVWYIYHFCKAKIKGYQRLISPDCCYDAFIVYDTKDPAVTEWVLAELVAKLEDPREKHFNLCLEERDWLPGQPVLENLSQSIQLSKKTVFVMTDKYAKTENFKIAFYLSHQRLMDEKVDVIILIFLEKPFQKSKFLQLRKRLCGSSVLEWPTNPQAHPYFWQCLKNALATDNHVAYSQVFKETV
Procedure, shortened: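 HEK293 cells stably transfected with hTLR7 or hTLR8 plus an NF-kB-driven SEAP reporter were kept in DMEM/10% FBS with selection antibiotics. Aqueous compound formulations were added for 24 h, and supernatant SEAP was read colorimetrically. Points were run in triplicate and averaged. Activity was scaled to the maximum of a reference agonist set at 100%. EC50 was taken from dose-response curves with 95% CI.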

Toll-like receptor 8 = target: T2, Toll-like receptor 8 (Homo sapiens, UniProt Q9NR97); assay: Activation of human TLR8 expressed in HEK293 cells after 24 hrs by NFkappaB-mediated SEAP reporter gene assay; type: cell-based
T2 sequence (Q9NR97 whole entry): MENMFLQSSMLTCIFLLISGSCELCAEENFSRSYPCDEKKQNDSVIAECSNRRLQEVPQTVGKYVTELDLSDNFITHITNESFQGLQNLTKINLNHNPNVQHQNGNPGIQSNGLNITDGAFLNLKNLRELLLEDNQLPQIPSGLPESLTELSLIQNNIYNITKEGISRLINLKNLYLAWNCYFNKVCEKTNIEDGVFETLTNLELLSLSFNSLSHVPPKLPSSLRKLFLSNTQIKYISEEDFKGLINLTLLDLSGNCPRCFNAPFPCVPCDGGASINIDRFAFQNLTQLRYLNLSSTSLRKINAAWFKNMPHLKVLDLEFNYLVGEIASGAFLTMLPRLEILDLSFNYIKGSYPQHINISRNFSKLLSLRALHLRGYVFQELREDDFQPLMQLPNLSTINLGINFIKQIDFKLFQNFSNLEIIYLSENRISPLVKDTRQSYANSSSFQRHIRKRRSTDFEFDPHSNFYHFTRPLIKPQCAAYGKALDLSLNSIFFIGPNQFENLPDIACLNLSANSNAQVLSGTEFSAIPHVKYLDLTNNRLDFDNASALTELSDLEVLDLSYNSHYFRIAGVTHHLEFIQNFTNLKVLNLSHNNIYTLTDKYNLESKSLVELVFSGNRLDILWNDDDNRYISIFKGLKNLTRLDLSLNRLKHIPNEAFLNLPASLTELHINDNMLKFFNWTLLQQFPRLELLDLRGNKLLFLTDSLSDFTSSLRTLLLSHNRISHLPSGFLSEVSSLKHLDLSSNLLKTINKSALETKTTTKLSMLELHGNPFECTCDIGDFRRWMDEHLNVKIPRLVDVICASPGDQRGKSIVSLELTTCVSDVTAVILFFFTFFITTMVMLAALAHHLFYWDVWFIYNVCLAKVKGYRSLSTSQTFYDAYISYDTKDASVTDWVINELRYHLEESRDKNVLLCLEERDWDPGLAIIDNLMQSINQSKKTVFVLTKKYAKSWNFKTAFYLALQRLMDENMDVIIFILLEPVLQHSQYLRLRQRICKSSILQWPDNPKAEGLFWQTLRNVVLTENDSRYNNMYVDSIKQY
Procedure, shortened: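 HEK293 cells stably transfected with hTLR7 or hTLR8 plus an NF-kB-driven SEAP reporter were kept in DMEM/10% FBS with selection antibiotics. Aqueous compound formulations were added for 24 h, and supernatant SEAP was read colorimetrically. Points were run in triplicate and averaged.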

PBMC [4] = assay: Reduction in IFNalpha production in primary human PBMC at >10 uM after 24 hrs by ELISA method; type: functional, cell-based
[5] = Induction of IL6 expression in human HLA-DR(+), CD11c(+) and CD123(-) expressing mDC after 24 hrs by intracellular cytokine staining method; type: functional; parameters: concentration or dose not given beside the values
Procedure, shortened: (§2)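 PBMCs were stimulated with aqueous compound for 24 h, with GolgiPlug (10 ng/ml) present for the final 6 h. Cells were washed and surface-stained for lineage markers (mDC HLA-DR+ CD11c+ CD123−; pDC HLA-DR+ CD11c− CD123+). They were then permeabilized with Perm/Fix buffer and stained with fluorochrome-conjugated anti-cytokine antibodies for flow cytometry.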

PBMC [6] = assay: Induction of TNFalpha production in primary human PBMC after 24 hrs by ELISA method; type: functional, cell-based; procedure, shortened: as §1
Homo sapiens [7] = species on record: Homo sapiens; assay: Induction of apoptosis in human HLA-DR(+), CD11c(-) and CD123(+) expressing pDC at 1 nM after 24 hrs by Annexin-V staining method; type: functional
Procedure, shortened: (§3)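 PBMCs were stimulated for 24 h with compound at doses of 0.01 nM, 1 nM, 100 nM and 10 µM. Cells were phenotyped into mDC (HLA-DR+ CD11c+ CD123−) and pDC (HLA-DR+ CD11c− CD123+) and stained with Annexin-V to read apoptosis by flow cytometry.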

Homo sapiens [8] = species on record: Homo sapiens; assay: Induction of TNFalpha production in human HLA-DR(+), CD11c(+) and CD123(-) expressing mDC after 24 hrs by intracellular cytokine staining
HEK293 = assay: Toxicity against human TLR8 expressing HEK293 cells after 24 hrs by live/dead fixable aqua staining method; type: cell-based; conditions: hek293, 24 h
Procedure, shortened: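 HEK293-hTLR8 reporter cells were stimulated with compound for 24 h. Cells were then incubated with Live/Dead fixable Aqua dye for 30 min, washed extensively, and read for viability by flow cytometry.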

Homo sapiens [9] = species on record: Homo sapiens; assay: Induction of TNFalpha production in human HLA-DR(+), CD11c(-) and CD123(+) expressing pDC after 24 hrs by intracellular cytokine staining method; type: functional, cell-based; procedure, shortened: as §2
Homo sapiens [10] = species on record: Homo sapiens; assay: Induction of apoptosis in human HLA-DR(+), CD11c(+) and CD123(-) expressing mDC at 1 nM after 24 hrs by Annexin-V staining method; type: functional; procedure, shortened: as §3
Homo sapiens [11] = species on record: Homo sapiens; assay: Induction of TNFalpha production in human HLA-DR(+), CD11c(+) and CD123(-) expressing mDC after 24 hrs by intracellular cytokine staining method; type: functional, cell-based; procedure, shortened: as §2
Homo sapiens [12] = species on record: Homo sapiens; assay: Induction of INFalpha production in human HLA-DR(+), CD11c(+) and CD123(-) expressing mDC after 24 hrs by intracellular cytokine staining method; type: functional, cell-based; procedure, shortened: as §2
Homo sapiens [13] = species on record: Homo sapiens; assay: Induction of INFalpha production in human HLA-DR(+), CD11c(+) and CD123(-) expressing mDC after 24 hrs by […]; type: functional
Homo sapiens [14] = species on record: Homo sapiens; assay: Induction of INFalpha production in human HLA-DR(+), CD11c(-) and CD123(+) expressing pDC after 24 hrs by […]; type: functional
Homo sapiens [15] = species on record: Homo sapiens; assay: Induction of INFalpha production in human HLA-DR(+), CD11c(-) and CD123(+) expressing pDC after 24 hrs by intracellular cytokine staining method; type: functional, cell-based; procedure, shortened: as §2
Homo sapiens [16] = species on record: Homo sapiens; assay: Induction of TNFalpha production in human HLA-DR(+), CD11c(-) and CD123(+) expressing pDC after 24 hrs by […]; type: functional
Homo sapiens [17] = species on record: Homo sapiens; assay: Induction of apoptosis in human HLA-DR(+), CD11c(+) and CD123(-) expressing mDC at 10 uM after 24 hrs by Annexin-V staining method; type: functional; procedure, shortened: as §3
Homo sapiens [18] = species on record: Homo sapiens; assay: Induction of apoptosis in human HLA-DR(+), CD11c(-) and CD123(+) expressing pDC at 10 uM after 24 hrs by Annexin-V staining method; type: functional; procedure, shortened: as §3

| Structure (SMILES) | Activity (PBMC [1]) | Activity (PBMC [2]) | Activity (PBMC [3]) | EC50 (Toll-like receptor 7; read-out: EC50) [nM] | EC50 (Toll-like receptor 8; read-out: EC50) [nM] | inhibition (PBMC [4]) | Activity [5] [%] | Activity (PBMC [6]) | Activity (HEK293) | further results |
| --- | --- | --- | --- | --- | --- | --- | --- | --- | --- | --- |
| CCCCOc1nc(N)c2[nH]c(=O)n(CCCCCCC3CCNCC3)c2n1.Cl | Active | Dose-dependent effect | Active | 230 | 29000 | Dose-dependent effect | 28.5 | Active |  |  |
| CCCCOc1nc(N)c2[nH]c(=O)n(CCCCCC3CCNCC3)c2n1.Cl | Active | Dose-dependent effect | Active | 100 |  | Dose-dependent effect | 31.5 | Active | Toxic | Activity (Homo sapiens [7]): Active; Activity (Homo sapiens [8]): Dose-dependent effect; Activity (Homo sapiens [9]): Dose-dependent effect; Activity (Homo sapiens [10]): inactive; Activity (Homo sapiens [11]): Dose-dependent effect; Activity (Homo sapiens [12]): Dose-dependent effect; Activity (Homo sapiens [13]): Dose-dependent effect; Activity (Homo sapiens [14]): Dose-dependent effect; Activity (Homo sapiens [15]): Dose-dependent effect; Activity (Homo sapiens [16]): Dose-dependent effect |
| CCCCOc1nc(N)c2[nH]c(=O)n(CCCCC3CCNCC3)c2n1.Cl | Active | Dose-dependent effect | Active | 150 | 131000 | Dose-dependent effect | 22.3 | Active | Toxic |  |
| CCCCOc1nc(N)c2[nH]c(=O)n(C3CCNCC3)c2n1.Cl | inactive |  | inactive |  |  |  |  | inactive |  | EC50 (Toll-like receptor 7; hek293): Not Active; EC50 (Toll-like receptor 8; hek293): Not Active |
| CCCCOc1nc(N)c2[nH]c(=O)n(CCCC3CCNCC3)c2n1.Cl | Active | Dose-dependent effect | Active | 620 | 260000 | Dose-dependent effect | 8.27 | Active | Non-toxic |  |
| CCCCOc1nc(N)c2[nH]c(=O)n(CCC3CCNCC3)c2n1.Cl | Active | Dose-dependent effect | Active | 150 | 231000 | Dose-dependent effect | 4.91 | Active | Non-toxic |  |
| CCCCOc1nc(N)c2[nH]c(=O)n(CC3CCNCC3)c2n1.Cl | inactive |  | Active | 3950 |  | Dose-dependent effect | 2.95 | inactive | Non-toxic | Activity (Homo sapiens [17]): Active; Activity (Homo sapiens [18]): Active; Activity (Homo sapiens [8]): Dose-dependent effect; Activity (Homo sapiens [9]): Dose-dependent effect; Activity (Homo sapiens [11]): Dose-dependent effect; Activity (Homo sapiens [12]): Dose-dependent effect; Activity (Homo sapiens [13]): Dose-dependent effect; Activity (Homo sapiens [14]): Dose-dependent effect; Activity (Homo sapiens [15]): Dose-dependent effect; Activity (Homo sapiens [16]): Dose-dependent effect |
